{
  "source": "ChEMBL document CHEMBL3352597",
  "about": "“Heck products of parthenolide and melampomagnolide-B as anticancer modulators that modify cell cycle progression” (Eur J Med Chem, 2014)",
  "format_in_all_cases": "functional",
  "key": {"SK-MEL-2": {"test_system": "SK-MEL-2", "assay": "Anticancer activity against human SK-MEL-2 cells", "summary_of_the_method": "(§1)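 NCI 60 human cancer cell line panel, multiple-dose testing at five concentrations (10^-4, 10^-5, 10^-6, 10^-7 and 10^-8 M). Dose-response curves plot cytotoxic effect against log10 of drug concentration for each cell line. GI50 is the molar concentration giving 50% growth inhibition; LC50 is the concentration killing 50% of cells.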"}, "SK-MEL-28": {"test_system": "SK-MEL-28", "assay": "Anticancer activity against human SK-MEL-28 cells", "summary_of_the_method": "as §1"}, "[1]": {"assay": "Anticancer activity against human UACC257 cells", "summary_of_the_method": "(§2)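 NCI 60 human tumour cell line screen. A single-concentration pre-screen was run at 10^-5 M. Compounds selected from it were then tested at five concentrations, 10^-4 to 10^-8 M. Dose-response curves plotted cytotoxic effect against log10 of the drug concentration for each cell line. GI50 is the molar concentration giving 50% growth inhibition, and LC50 the concentration killing 50% of cells.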"}, "[2]": {"assay": "Anticancer activity against human UACC62 cells", "summary_of_the_method": "as §2"}, "IGROV-1": {"test_system": "IGROV-1", "assay": "Anticancer activity against human IGROV1 cells", "summary_of_the_method": "as §1"}, "[3]": {"assay": "Anticancer activity against human OVCAR3 cells", "summary_of_the_method": "as §1"}, "[4]": {"assay": "Anticancer activity against human OVCAR4 cells", "summary_of_the_method": "as §1"}, "[5]": {"assay": "Anticancer activity against human OVCAR5 cells", "summary_of_the_method": "as §1"}, "[6]": {"assay": "Anticancer activity against human OVCAR8 cells", "summary_of_the_method": "as §1"}, "[7]": {"assay": "Anticancer activity against human NCI-ADR-RES cells", "summary_of_the_method": "as §1"}, "[8]": {"assay": "Anticancer activity against human SKOV3 cells", "summary_of_the_method": "as §1"}, "786-0": {"test_system": "786-0", "assay": "Anticancer activity against human 786-0 cells", "summary_of_the_method": "as §1"}, "A498": {"test_system": "A498", "assay": "Anticancer activity against human A498 cells", "summary_of_the_method": "as §1"}, "ACHN": {"test_system": "ACHN", "assay": "Anticancer activity against human ACHN cells", "summary_of_the_method": "as §1"}, "CAKI-1": {"test_system": "CAKI-1", "assay": "Anticancer activity against human CAKI-1 cells", "summary_of_the_method": "as §1"}, "[9]": {"assay": "Anticancer activity against human RXF393 cells", "summary_of_the_method": "as §1"}, "SN12C": {"test_system": "SN12C", "assay": "Anticancer activity against human SN12C cells", "summary_of_the_method": "as §1"}, "TK-10": {"test_system": "TK-10", "assay": "Anticancer activity against human TK10 cells", "summary_of_the_method": "as §2"}, "[10]": {"assay": "Anticancer activity against human UO31 cells", "summary_of_the_method": "as §2"}, "[11]": {"assay": "Anticancer activity against human PC3 cells", "summary_of_the_method": "as §1"}, "MCF7": {"test_system": "MCF7", "assay": "Anticancer activity against human MCF7 cells", "summary_of_the_method": "as §1"}, "MDA-MB-231": {"test_system": "MDA-MB-231", "assay": "Anticancer activity against human MDA-MB-231 cells", "summary_of_the_method": "as §1"}, "[12]": {"assay": "Anticancer activity against human Hs 578T cells", "summary_of_the_method": "as §1"}, "[13]": {"assay": "Anticancer activity against human BT549 cells", "summary_of_the_method": "as §1"}, "T47D": {"test_system": "T47D", "assay": "Anticancer activity against human T47D cells", "summary_of_the_method": "as §2"}, "MDA-MB-468": {"test_system": "MDA-MB-468", "assay": "Anticancer activity against human MDA-MB-468 cells", "summary_of_the_method": "as §1"}, "[14]": {"conditions": "read-out: LC50 (the source's name)"}},
  "note": "Calls of active or inactive are those of the source. The rule behind the calls is not given here.",
  "data": [
    {"smiles": "C/C1=C\\CC[C@@]2(C)O[C@@H]2[C@H]2OC(=O)/C(=C/c3ccsc3)[C@@H]2CC1", "values": [
      {"measurement": "GI50", "setting": "SK-MEL-2", "value": "inactive"},
      {"measurement": "LC50", "setting": "SK-MEL-2", "value": "inactive"},
      {"measurement": "GI50", "setting": "SK-MEL-28", "value": 29.4, "unit": "µM"},
      {"measurement": "CC50", "setting": "SK-MEL-28; [14]", "value": "> 100", "unit": "µM"},
      {"measurement": "GI50", "setting": "[1]; UACC-257", "value": 16.6, "unit": "µM"},
      {"measurement": "CC50", "setting": "[1]; UACC-257, read-out: LC50 (the source's name)", "value": "> 100", "unit": "µM"},
      {"measurement": "GI50", "setting": "[2]; UACC-62", "value": 13.8, "unit": "µM"},
      {"measurement": "CC50", "setting": "[2]; UACC-62, read-out: LC50 (the source's name)", "value": 76.6, "unit": "µM"},
      {"measurement": "GI50", "setting": "IGROV-1", "value": 27.9, "unit": "µM"},
      {"measurement": "CC50", "setting": "IGROV-1; [14]", "value": "> 100", "unit": "µM"},
      {"measurement": "GI50", "setting": "[3]; OVCAR-3", "value": 20.5, "unit": "µM"},
      {"measurement": "CC50", "setting": "[3]; OVCAR-3, read-out: LC50 (the source's name)", "value": "> 100", "unit": "µM"},
      {"measurement": "GI50", "setting": "[4]; OVCAR-4", "value": 24.3, "unit": "µM"},
      {"measurement": "CC50", "setting": "[4]; OVCAR-4, read-out: LC50 (the source's name)", "value": "> 100", "unit": "µM"},
      {"measurement": "GI50", "setting": "[5]; OVCAR-5", "value": 48.1, "unit": "µM"},
      {"measurement": "CC50", "setting": "[5]; OVCAR-5, read-out: LC50 (the source's name)", "value": "> 100", "unit": "µM"},
      {"measurement": "GI50", "setting": "[6]; OVCAR-8", "value": 26.9, "unit": "µM"},
      {"measurement": "CC50", "setting": "[6]; OVCAR-8, read-out: LC50 (the source's name)", "value": "> 100", "unit": "µM"},
      {"measurement": "GI50", "setting": "[7]", "value": 23.6, "unit": "µM"},
      {"measurement": "CC50", "setting": "[7]; [14]", "value": "> 100", "unit": "µM"},
      {"measurement": "GI50", "setting": "[8]; SK-OV-3", "value": 44.9, "unit": "µM"},
      {"measurement": "CC50", "setting": "[8]; SK-OV-3, read-out: LC50 (the source's name)", "value": "> 100", "unit": "µM"},
      {"measurement": "GI50", "setting": "786-0", "value": 35.7, "unit": "µM"},
      {"measurement": "CC50", "setting": "786-0; [14]", "value": "> 100", "unit": "µM"},
      {"measurement": "GI50", "setting": "A498", "value": 17.5, "unit": "µM"},
      {"measurement": "CC50", "setting": "A498; [14]", "value": "> 100", "unit": "µM"},
      {"measurement": "GI50", "setting": "ACHN", "value": 32.8, "unit": "µM"},
      {"measurement": "CC50", "setting": "ACHN; [14]", "value": "> 100", "unit": "µM"},
      {"measurement": "GI50", "setting": "CAKI-1", "value": 30.9, "unit": "µM"},
      {"measurement": "CC50", "setting": "CAKI-1; [14]", "value": "> 100", "unit": "µM"},
      {"measurement": "GI50", "setting": "[9]; RXF 393", "value": 18.1, "unit": "µM"},
      {"measurement": "CC50", "setting": "[9]; RXF 393, read-out: LC50 (the source's name)", "value": "> 100", "unit": "µM"},
      {"measurement": "GI50", "setting": "SN12C", "value": 25.8, "unit": "µM"},
      {"measurement": "CC50", "setting": "SN12C; [14]", "value": "> 100", "unit": "µM"},
      {"measurement": "GI50", "setting": "TK-10", "value": 34.7, "unit": "µM"},
      {"measurement": "CC50", "setting": "TK-10; [14]", "value": "> 100", "unit": "µM"},
      {"measurement": "GI50", "setting": "[10]; UO-31", "value": 27.3, "unit": "µM"},
      {"measurement": "CC50", "setting": "[10]; UO-31, read-out: LC50 (the source's name)", "value": "> 100", "unit": "µM"},
      {"measurement": "GI50", "setting": "[11]; PC-3", "value": 22.7, "unit": "µM"},
      {"measurement": "CC50", "setting": "[11]; PC-3, read-out: LC50 (the source's name)", "value": "> 100", "unit": "µM"},
      {"measurement": "GI50", "setting": "MCF7", "value": 20, "unit": "µM"},
      {"measurement": "CC50", "setting": "MCF7; [14]", "value": "> 100", "unit": "µM"},
      {"measurement": "GI50", "setting": "MDA-MB-231", "value": 16, "unit": "µM"},
      {"measurement": "LC50 (concentration killing 50% of cells)", "setting": "MDA-MB-231", "value": 81.8, "unit": "µM"},
      {"measurement": "GI50", "setting": "[12]", "value": 21.5, "unit": "µM"},
      {"measurement": "CC50", "setting": "[12]; [14]", "value": "> 100", "unit": "µM"},
      {"measurement": "GI50", "setting": "[13]; BT-549", "value": 20.1, "unit": "µM"},
      {"measurement": "CC50", "setting": "[13]; BT-549, read-out: LC50 (the source's name)", "value": 88.2, "unit": "µM"},
      {"measurement": "GI50", "setting": "T47D", "value": 29.5, "unit": "µM"},
      {"measurement": "CC50", "setting": "T47D; [14]", "value": "> 100", "unit": "µM"},
      {"measurement": "GI50", "setting": "MDA-MB-468", "value": 17.7, "unit": "µM"},
      {"measurement": "LC50 (concentration killing 50% of cells)", "setting": "MDA-MB-468", "value": "> 100", "unit": "µM"}
    ]}
  ]
}
